The text below walks through data of ChEMBL document CHEMBL3259749, “Design, synthesis and evaluation of novel 2,5,6-trisubstituted benzimidazoles targeting FtsZ as antitubercular agents” (Bioorg Med Chem, 2014).

Assay [1] relates to Mycobacterium tuberculosis. The assay can be described thus: Antimycobacterial activity against Mycobacterium tuberculosis H37Rv assessed as growth inhibition at 1 ug/ml after 7 days incubation by Alamar Blue staining-based broth microdilution assay. The class given is functional. To be noted: 168 h, read-out: GI. On the technique in general: Resazurin is reduced to fluorescent resorufin, in cell work by metabolically active cells.

Assay [2] has as its system Mycobacterium tuberculosis. Put plainly: Antimycobacterial activity against Mycobacterium tuberculosis H37Rv assessed as growth inhibition after 7 days incubation by Alamar Blue staining-based broth microdilution assay. The class given is functional. Conditions: 168 h. An outline of the steps: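 Mid-log Mtb H37Rv grown in 7H9 with 10% OADC and 0.05% Tween-80, added to 2-fold serial dilutions of DMSO-stocked compound at OD600 0.005. Incubated 6 days at 37 °C, then Alamar Blue added for a further 24 h at 37 °C. Colour change read by eye; MIC99 taken in triplicate.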

The test system of the next assay is Vero. Put plainly: Cytotoxicity against African green monkey Vero cells […] by MTT assay. The class given is cell-based. To be noted: Chlorocebus sabaeus. (Tetrazolium assays rely on reduction of a dye to a coloured formazan, in cell work by metabolically active cells.)
Assay [3] in a line: Binding affinity to Mycobacterium tuberculosis FtsZ assessed as fluorescence intensity at emission maximum 427.9 nm. A digest of the protocol:
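Fluorescence of compound held at 100 μM, titrated with His-tagged Mtb-FtsZ expressed in E. coli BL21(DE3). FtsZ was Ni-resin purified and dialysed into Tris storage buffer. Run in 50 mM MES, 100 mM KCl, 5 mM MgCl2, with no GTP. Excitation 316 nm, emission 427.9 nm. Kd obtained by fitting ΔF = (ΔFmax × L)/(Kd + L).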

Assay [4] deals with Mycobacterium tuberculosis. Put plainly: Inhibition of Mycobacterium tuberculosis FtsZ polymerization assessed as reduction in length, density and aggregation of polymer at 40 to 80 uM by Transmission electron microscopy in presence of 25 uM GTP. A digest of the protocol: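 Mtb-FtsZ at 5 μM, Ni-NTA purified, held 15 min on ice with ethanol-stocked compound in 50 mM MES pH 6.5, 5 mM MgCl2, 100 mM KCl. GTP added to 25 μM final, then 30 min at 37 °C. Sample diluted 2-fold, negatively stained with 1% uranyl acetate on carbon-coated grids, imaged at 80 kV at 23,000x and 49,000x.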

Assay [5] deals with Mycobacterium tuberculosis. The assay can be described thus: Inhibition of Mycobacterium tuberculosis FtsZ polymerization assessed as 90 degrees light scattering by fluorescence system. A digest of the protocol:
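His-tagged Mtb-FtsZ at 15 μM, Ni-resin and size-exclusion purified, preincubated with DMSO-stocked compound for up to 300 s. Buffer was 50 mM MES pH 6.5, 100 mM KCl, 5 mM MgCl2. Polymerization started with 100 μM GTP. 90° light scattering recorded at 30 °C, excitation/emission 400 nm, for up to 30 min.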

Values after ≈ are worked out from the molar mass of the structure shown. Active and inactive are the calls of the source. No cut-off for these calls is given here. Where only a bound is given, the exact number is not on record here.

As to `C=CCCC(=O)Nc1cc2nc(C3CCCCC3)[nH]c2cc1OCCCC`, the inhibition of growth at 1 µg/mL in assay [1] turned out to be 28%.

In the case of `CCCOC(=O)Nc1cc2nc(C3CCCCC3)[nH]c2cc1Sc1ccc(F)cc1`, the inhibition of growth at 1 µg/mL in assay [1] was 46%.

Regarding `CCCCSc1cc2[nH]c(C3CCCCC3)nc2cc1NS(=O)(=O)c1ccccc1`, the inhibition of growth at 1 µg/mL in assay [1] was found to be 42%.

`Cc1ccc(C(=O)Nc2cc3nc(C4CCCCC4)[nH]c3cc2Sc2ccccc2)cc1`: the MIC in assay [2] stood at 6.25 µg/mL (≈ 14.2 µM). The IC50 with Vero turned out to be 6.25 µM. Also, in assay [1], the inhibition of growth at 1 µg/mL was 31%.

As to `C=CCCC(=O)Nc1cc2nc(C3CCCCC3)[nH]c2cc1Oc1ccc(F)cc1`, in assay [2], the MIC was found to be 12.5 µg/mL (≈ 30.7 µM). Besides, the IC50 with Vero is over 200 µM. In addition, in assay [1], the inhibition of growth at 1 µg/mL is 54%.

Regarding `CCCOC(=O)Nc1cc2nc(C3CCCCC3)[nH]c2cc1SCc1ccccc1`, the inhibition of growth at 1 µg/mL in assay [1] was found to be 28%.

In the case of `CCCCOC(=O)Nc1cc2nc(C3CCCCC3)[nH]c2cc1N(CC)CC`, the minimal inhibitory concentration (MIC) in assay [2] was 0.78 µg/mL (≈ 2.02 µM).

Consider `CCCCOC(=O)Nc1cc2nc(C3CCCCC3)[nH]c2cc1N1CCCC1`, for which the MIC in assay [2] is 0.39 µg/mL (≈ 1.01 µM).

Consider `CC(C)(C)c1ccc(C(=O)Nc2cc3nc(C4CCCCC4)[nH]c3cc2SCc2ccccc2)cc1`, for which the MIC in assay [2] worked out at 12.5 µg/mL (≈ 25.1 µM). This molecule registered an IC50 in the assay with Vero of over 200 µM. The inhibition of growth at 1 µg/mL in assay [1] is 52%.

As for `C=CCCC(=O)Nc1cc2nc(C3CCCCC3)[nH]c2cc1SCCCC`, the inhibition of growth at 1 µg/mL in assay [1] came out at 52%.

For the molecule `CCCCSc1cc2[nH]c(C3CCCCC3)nc2cc1NC(=O)c1ccc(C(C)(C)C)cc1`, in assay [1], the inhibition of growth at 1 µg/mL amounted to 45%.

Take `CCCCSc1cc2[nH]c(C3CCCCC3)nc2cc1NC(=O)c1ccc(F)cc1F`: the MIC in assay [2] worked out at 1.25 µg/mL (≈ 2.82 µM). The IC50 in the assay on Vero is over 200 µM. The inhibition of growth at 1 µg/mL in assay [1] was 51%.

Consider `CCN(CC)c1cc2[nH]c(C3CCCCC3)nc2cc1NC(=O)c1ccc(OC)cc1`, for which the MIC in assay [2] was determined as 3.1 µg/mL (≈ 7.37 µM).

`CC(C)(C)c1ccc(C(=O)Nc2cc3nc(C4CCCCC4)[nH]c3cc2Sc2ccccc2)cc1`: the inhibition of growth at 1 µg/mL in assay [1] was found to be 42%.

Regarding `CCCCOC(=O)Nc1cc2nc(C3CCCCC3)[nH]c2cc1Oc1ccc(F)cc1`, the equilibrium dissociation constant (Kd) in assay [3] stood at 1.32 µM. The inhibition entry in assay [4] was “Active”. In assay [2], the MIC turned out to be 0.63 µg/mL (≈ 1.48 µM). 60 µM corresponded to half-maximal inhibition in the assay with Vero (IC50). Also, the inhibition result in assay [5] was “Dose-dependent effect”.

As to `CCCCSc1cc2[nH]c(C3CCCCC3)nc2cc1NC(=O)OCCC`, the MIC in assay [2] came out at 1.25 µg/mL (≈ 3.21 µM). The IC50 in the assay with Vero was found to be 75 µM. In assay [1], the inhibition of growth at 1 µg/mL worked out at 38%.

As for `C=CCCC(=O)Nc1cc2nc(C3CCCCC3)[nH]c2cc1Sc1ccc(F)cc1`, the inhibition of growth at 1 µg/mL in assay [1] turned out to be 41%.

`CCCCSc1cc2[nH]c(C3CCCCC3)nc2cc1NC(=O)CCc1ccccc1`: the inhibition of growth at 1 µg/mL in assay [1] amounted to 33%.

Consider `O=C(Nc1cc2nc(C3CCCCC3)[nH]c2cc1Oc1ccc(F)cc1)c1ccc(F)cc1F`, for which the MIC in assay [2] amounted to 12.5 µg/mL (≈ 26.9 µM). The IC50 with Vero was over 200 µM. In addition, the inhibition entry in assay [5] was “Dose-dependent effect”. Besides, the inhibition of growth at 1 µg/mL in assay [1] was 44%.

As to `C=CCCC(=O)Nc1cc2nc(C3CCCCC3)[nH]c2cc1SCc1ccccc1`, in assay [1], the inhibition of growth at 1 µg/mL worked out at 64%.

On to `COc1ccc(C(=O)Nc2cc3nc(C4CCCCC4)[nH]c3cc2Oc2ccc(F)cc2)cc1`, for which the MIC in assay [2] came out at 3.13 µg/mL (≈ 6.81 µM). Also, the IC50 in the assay with Vero was found to be 40 µM.

The molecule `CCCCSc1cc2[nH]c(C3CCCCC3)nc2cc1NC(=O)c1ccc(C)cc1` returned an IC50 in the assay with Vero of over 200 µM. In addition, the inhibition of growth at 1 µg/mL in assay [1] was determined as 53%.

`O=S(=O)(Nc1cc2nc(C3CCCCC3)[nH]c2cc1SCc1ccccc1)c1ccccc1`: the inhibition of growth at 1 µg/mL in assay [1] is 30%.

For the molecule `CCOc1cc2[nH]c(C3CCCCC3)nc2cc1NC(=O)c1ccc(C)cc1`, the inhibition of growth at 1 µg/mL in assay [1] was 65%.

As to `C=CCCC(=O)Nc1cc2nc(C3CCCCC3)[nH]c2cc1Sc1ccccc1`, in assay [1], the inhibition of growth at 1 µg/mL turned out to be 56%.

As for `Cc1ccc(C(=O)Nc2cc3nc(C4CCCCC4)[nH]c3cc2Oc2ccc(F)cc2)cc1`, in assay [2], the MIC was 1.56 µg/mL (≈ 3.52 µM). In the assay on Vero, it took 26 µM to reach half-maximal inhibition (IC50). Moreover, the inhibition of growth at 1 µg/mL in assay [1] was determined as 36%.

With `O=S(=O)(Nc1cc2nc(C3CCCCC3)[nH]c2cc1Sc1ccc(F)cc1)c1ccccc1`, the inhibition of growth at 1 µg/mL in assay [1] is 30%.

Broadly, the MIC is the lowest concentration that inhibits growth of the organism. The IC50 is the concentration that gives 50% inhibition. Usually Kd stands for the free concentration of one partner at which half of the binding sites on the other are occupied at equilibrium, for simple one-to-one binding.
